Data taken from article PMC2753403 (Journal of the American Chemical Society, 2009).
Several values for one entry are separate records, joined by “and”; a condition that tells them apart may be missing. Equal entries are not always repeated. Where two headings read alike, the source gives them in different places.

Tests used:
mouse fetal metatarsal = assay: Mouse fetal metatarsal 45Ca2+ release inhibition assay; conditions: read-out: IC50, 45Ca2+ release inhibition
Human FPPS = biological target: T1, Human FPPS (Homo sapiens, UniProt P14324); assay: Human FPPS inhibition; type: biochemical
T1 sequence (P14324 1-419): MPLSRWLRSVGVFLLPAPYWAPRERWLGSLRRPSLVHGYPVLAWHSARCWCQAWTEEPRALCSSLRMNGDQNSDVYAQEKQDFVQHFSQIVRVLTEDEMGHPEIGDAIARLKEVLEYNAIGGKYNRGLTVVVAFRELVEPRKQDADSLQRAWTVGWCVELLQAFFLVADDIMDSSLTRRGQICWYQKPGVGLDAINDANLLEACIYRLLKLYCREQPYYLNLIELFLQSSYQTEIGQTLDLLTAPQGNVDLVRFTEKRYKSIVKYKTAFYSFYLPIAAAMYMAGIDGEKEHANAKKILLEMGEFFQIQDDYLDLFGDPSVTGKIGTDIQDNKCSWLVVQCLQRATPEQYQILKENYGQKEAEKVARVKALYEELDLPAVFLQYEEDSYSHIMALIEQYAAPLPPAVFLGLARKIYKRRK
Procedure, shortened: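 Recombinant human FPPS condensed geranyl diphosphate with isopentenyl diphosphate, followed by a continuous spectrophotometric phosphate-release assay. Buffer was 50 mM Tris-HCl, 1 mM MgCl2, pH 7.4. Enzyme and test compound were preincubated 30 min at 20°C. IC50 came from a dose-response curve fit.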

[1] = system: human tumor cell lines: MCF-7, NCI-H460 and SF-268; assay: FOH/GGOH rescue of cell growth inhibition; type: cell-based; conditions: for rescue from growth inhibition by FOH: 20 μM FOH added; for rescue from growth inhibition by GGOH: 20 μM GGOH added
Procedure, shortened: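 Cells were grown in RPMI-1640 with 10% FBS and 2 mM L-glutamine at 37°C, 5% CO2. They were seeded at 5,000 cells/well with test compound added, and each well also received FOH or GGOH from ethanol stocks at a fixed 20 μM. After 4 days, growth was read by MTT.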

[2] = system: human tumor cell lines: MCF-7, NCI-H460 and SF-268; assay: Tumor cell growth inhibition; type: cell-based
Procedure, shortened: (§1)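 Cells were grown in RPMI-1640 with 10% FBS and 2 mM L-glutamine at 37°C, 5% CO2, 100% humidity, and seeded at 5,000 cells/well. Test compound came from 0.01 M water stocks as a half-log serial dilution series (0.316 mM to 0.1 pM) prepared before addition. Plates ran 4 days, then MTT dose-response.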

SK-ES-1 sarcoma cells = assay: SK-ES-1 sarcoma mouse xenograft; type: in vivo; conditions: athymic nude mice, 5 μg daily intraperitoneal, 30 days
Procedure, shortened: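 Four 6-week-old athymic nude mice each received 1.5×10^7 human SK-ES-1 cells subcutaneously in the right flank. Treatment was daily intraperitoneal test compound (5 μg) for 30 days, or physiological saline. Tumor diameters and body weight were measured weekly, and volume = (smallest diameter)2 × (largest diameter)/2. Statistics used one-way ANOVA with Fisher's PLSD, with p < 0.05 taken as significant.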

breast cancer patients = conditions: Phase III, 1803 breast cancer patients, zoledronate (+hormone) therapy; cited from earlier work
[3] = 14C-labelled olpadronate displacement bone-binding model; conditions: fetal mouse metatarsals, Figure 8b
MCF-7 = MCF-7 cell growth inhibition; type: cell-based; conditions: Homo sapiens, MCF7, 96 h, read-out: IC50, tumor cell growth inhibition
Procedure, shortened: as §1

MDA-MB-231 cells = assay: Matrigel invasion assay; type: cell-based, human; conditions: 24 hours treatment, up to 10 μM
[4] = mouse fetal metatarsal, Figure 8a

Row | Compound | IC50 (mouse fetal metatarsal; [4]) | rescue from growth inhibition by FOH [1] | rescue from growth inhibition by GGOH [1] | IC50 (MCF-7) [nM] | further results
1 | O=P(O)(O)C(O)(Cc1cccc(-c2cccc(NS(=O)(=O)c3ccc4ccccc4c3)c2)c1)P(=O)(O)O [BPH-675] | ~30000 nM | FOH has no effect | almost fully reversed by addition of 20 μM GGOH |  | FPPS inhibition (in words) (Human FPPS): very weak
2 | CCCCCCCCCCOc1ccc[n+](CC(P(=O)([O-])O)P(=O)(O)O)c1 (centres unmarked) [BPH-715] | 2900 nM and ~2900 nM | no rescue by either FOH or GGOH | no rescue by either FOH or GGOH |  | IC50 in tumor cell growth inhibition, fold lower than zoledronate ([2]; versus zoledronate): ~ 100 fold; weight loss or other adverse effect (SK-ES-1 sarcoma cells): no weight loss or other adverse effect observed
3 | O=P(O)(O)C(O)(Cn1ccnc1)P(=O)(O)O [zoledronate] |  |  | only a partial rescue by GGOH | ~15000 | IC50 (mouse fetal metatarsal; Mus musculus): ~100 nM; reduced risk of cancer returning, or death (breast cancer patients): 36%; displacement of bound 14C-labelled olpadronate [3]: far more effective in displacing this bound bisphosphonate than are the lipophilic species; effect on MDA-MB-231 invasion (MDA-MB-231 cells): essentially no effect even at 10 μM; reduction in tumor cell growth (tumor volume) (SK-ES-1 sarcoma cells): significant (p < 0.01) reduction in tumor cell growth versus control
4 | CC(C)=CCCC(C)=CCC(CC=C(C)CCC=C(C)C)(P(=O)(O)O)P(=O)(O)O [1,1-digeranylmethylene bisphosphonate, reference compound] |  |  | rescue by GGOH |  | 
5 | CCCCCCCCCCCCOc1ccc[n+](CC(P(=O)(O)O)P(=O)(O)O)c1 [BPH-716] | ~1300 nM |  |  |  | activity in the cell assays compared with BPH-715 ([2]; growth inhibition and Matrigel invasion assays): about the same activity as BPH-715
6 | NCCC(O)(P(=O)(O)O)P(=O)(O)O [pamidronate] |  |  |  | ~140000 | 
